How the values were obtained:
Type in all cases: functional
Hepatocyte [1] = experiment: Hepatoprotective activity in mouse hepatocytes assessed inhibition of D-galactosamine/TNFalpha-induced cell death at 50 uM administered before 30 mins of TNFalpha challenge measured after 18 hrs
In short: (§1)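 Primary mouse hepatocytes, isolated by collagenase perfusion, were cultured in William's E medium with 10% calf serum, dexamethasone and insulin at 1.5×10^4 cells/well. TNF-α (100 ng/mL) was added 30 min later. Viability was read by MTT after 18 h. Values are mean ± SD, n = 4 (normal and control n = 8), with Student's t-test versus control.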

Hepatocyte [2] = experiment: Hepatoprotective activity in mouse hepatocytes assessed protection against D-galactosamine/TNFalpha-induced cell death at 50 uM administered before 30 mins of TNFalpha challenge measured after 18 hrs; in short: as §1
Hepatocyte [3] = experiment: Hepatoprotective activity against D-galactosamine/TNFalpha-induced cell death in mouse hepatocytes assessed cell survival rate at 50 uM administered before 30 mins of TNFalpha challenge measured after 18 hrs by MTT assay; in short: as §1
Hepatocyte [4] = experiment: Hepatoprotective activity in mouse hepatocytes assessed protection against D-galactosamine/TNFalpha-induced cell death at 100 uM administered before 30 mins of TNFalpha challenge measured after 18 hrs; in short: as §1
Hepatocyte [5] = experiment: Hepatoprotective activity against D-galactosamine/TNFalpha-induced cell death in mouse hepatocytes assessed cell survival rate at 100 uM administered before 30 mins of TNFalpha challenge measured after 18 hrs by MTT assay; in short: as §1
Hepatocyte [6] = experiment: Hepatoprotective activity in mouse hepatocytes assessed inhibition of D-galactosamine/TNFalpha-induced cell death at 100 uM administered before 30 mins of TNFalpha challenge measured after 18 hrs; in short: as §1
Hepatocyte [7] = experiment: Hepatoprotective activity against D-galactosamine/TNFalpha-induced cell death in mouse hepatocytes assessed cell survival rate at 200 uM administered before 30 mins of TNFalpha challenge measured after 18 hrs by MTT assay; in short: as §1
Hepatocyte [8] = experiment: Hepatoprotective activity in mouse hepatocytes assessed inhibition of D-galactosamine/TNFalpha-induced cell death at 200 uM administered before 30 mins of TNFalpha challenge measured after 18 hrs; in short: as §1
Hepatocyte [9] = experiment: Hepatoprotective activity in mouse hepatocytes assessed protection against D-galactosamine/TNFalpha-induced cell death at 200 uM administered before 30 mins of TNFalpha challenge measured after 18 hrs; in short: as §1

SMILES	inhibition (INH) (Hepatocyte [1])	Activity (Hepatocyte [2])	Survival (Hepatocyte [3])	Activity (Hepatocyte [4])	Survival (Hepatocyte [5])	inhibition (INH) (Hepatocyte [6])	Survival (Hepatocyte [7])	inhibition (INH) (Hepatocyte [8])	Activity (Hepatocyte [9])
CC(C)=CCC[C@](C)(O[C@@H]1O[C@H](CO[C@@H]2O[C@@H](CO)[C@H](O)[C@H]2O)[C@@H](O)[C@H](O)[C@H]1O)[C@H]1CC[C@]2(C)[C@@H]1[C@H](O)C[C@@H]1[C@@]3(C)CC[C@H](O[C@@H]4O[C@H](CO)[C@@H](O)[C@H](O)[C@H]4O[C@@H]4O[C@H](CO)[C@@H](O)[C@H](O)[C@H]4O)C(C)(C)[C@@H]3CC[C@]12C [GINSENOSIDE RC]	6.7%	3.2%	32.1%	1.9%	31.4%	4.4%	26.7%	-11.3%	
CC(C)=CCC[C@](C)(O[C@@H]1O[C@H](CO[C@@H]2O[C@H](CO)[C@@H](O)[C@H](O)[C@H]2O)[C@@H](O)[C@H](O)[C@H]1O)[C@H]1CC[C@]2(C)[C@@H]1[C@H](O)C[C@@H]1[C@@]3(C)CC[C@H](O[C@@H]4O[C@H](CO)[C@@H](O)[C@H](O)[C@H]4O[C@@H]4O[C@H](CO)[C@@H](O)[C@H](O)[C@H]4O)C(C)(C)[C@@H]3CC[C@]12C [GINSENOSIDE RB1]	14.3%	6%	34.4%	8.5%	36%	19.8%	39.6%	31.9%	13.7%
CC1(C)O[C@](C)([C@H]2CC[C@]3(C)[C@@H]2[C@H](O)C[C@@H]2[C@@]4(C)CC[C@H](O)C(C)(C)[C@@H]4[C@@H](O[C@@H]4O[C@H](CO)[C@@H](O)[C@H](O)[C@H]4O)C[C@]23C)CC[C@H]1O [GINSENOSIDE R10]	37.6%	16%	41.1%	12%	38.3%	28%	35.2%	17.8%	7.6%
C=C(C)C(=O)CC[C@](C)(O[C@@H]1O[C@H](CO)[C@@H](O)[C@H](O)[C@H]1O)[C@H]1CC[C@]2(C)[C@@H]1[C@H](O)C[C@@H]1[C@@]3(C)CC[C@H](O)C(C)(C)[C@@H]3[C@@H](O[C@@H]3O[C@H](CO)[C@@H](O)[C@H](O)[C@H]3O)C[C@]12C	19.2%	8.2%	35.6%	12%	38.4%	28.3%	44.3%	48.2%	20.5%
CO[C@@](C)(CCC=C(C)C)[C@H]1CC[C@]2(C)[C@@H]1[C@H](O)C[C@@H]1[C@@]3(C)CC[C@H](O)C(C)(C)[C@@H]3[C@@H](O[C@@H]3O[C@H](CO)[C@@H](O)[C@H](O)[C@H]3O)C[C@]12C [GINSENOSIDE RH5]	23.5%	13.1%	36.9%			27.9%		-24%	
CC(C)=CCC[C@](C)(O[C@@H]1O[C@H](CO)[C@@H](O)[C@H](O)[C@H]1O)[C@H]1CC[C@]2(C)[C@@H]1[C@H](O)C[C@@H]1[C@@]3(C)CC[C@H](O[C@@H]4O[C@H](CO)[C@@H](O)[C@H](O)[C@H]4O[C@@H]4O[C@H](CO)[C@@H](O)[C@H](O)[C@H]4O)C(C)(C)[C@@H]3CC[C@]12C [GINSENOSIDE RD]	17.5%	7.4%	35.3%	8.4%	35.9%	19.5%	41.8%	39.1%	16.8%

— ChEMBL document CHEMBL1150813, “Triterpene saponins from Vietnamese ginseng (Panax vietnamensis) and their hepatocytoprotective activity” (J Nat Prod, 2001)
